Source: PubChem BioAssay
The entries come from a sample that favours hits as a whole.
HUVEC inhibit: inhibitors of HUVEC proliferation, primary screen, cell-based, 384-well; CellTiter-Glo luminescence, 72 h; stronger effect = lower value; viability, % at 10 µM (by protocol); hit rate 1.1% among 86,000; AID 648, 2007;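 active = viability at or below 30%; inactive = viability above 30%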;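 also: 100% = median luminescence of DMSO-only cell control wells on each plate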
HCT116 bCat-KO: primary screen for growth suppressors in beta-catenin knockout HCT116 cells (colon tumor, human). viability, % at 10 µM. HCT116 beta-catenin knockout viability, CellTiter-Glo, 60 h; stronger effect = lower value. hit rate 1.5% among 140,000. AID 818, 2007;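 active = viability at or under a set limit, the compound median less 4 SD, cut at about 6% in these data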;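 also: 0% = Hyamine 1622 control at 20 µM and 100% = untreated cell control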
Lung fibro prol: antiproliferative effect on LL 47 fibroblasts – human, LL 47 cells, CellTiter-Glo luminescence, primary screen | LL 47 human lung fibroblast viability, ATP luminescence; stronger effect = lower value | viability, % at 10 µM | hit rate 1.1% among 85,000;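 active = viability at or below 50% in the single dose screen; inactive = viability above 50%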;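 also: compound exposure lasted 72 h before the ATP readout; 100% = median luminescence of untreated cell-only wells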
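Assay system: human lung fibroblast line LL 47, low passage. Input: 1,150 fibroblasts seeded per well. Times: overnight cell rest, 72 h compound treatment at 37 °C. Evaluation: % viability of median cell-only signal. Technique: luminescent ATP detection, CellTiter-Glo. Control set: cell-only wells, no compound.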
H69AR growth 86K: proliferation blockers of H69AR lung cancer cells, primary screen, cell-based, human, 86K library; AID 598, 2007; hit rate 6% among 85,000; viability, % at 10 µM; H69AR lung tumor viability, ATP luminescence, 72 h; stronger effect = lower value;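 active = viability at or below 40%; inactive = viability above 40%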;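 also: multidrug resistant small cell line overexpressing MRP-1 efflux transporter; 100% = mean luminescence of untreated control wells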
HCT116 PTEN-null: growth suppression of PTEN-null HCT116, primary screen, cell-based, CellTiter-Glo; HCT116 PTEN-null viability, 60 h; stronger effect = lower value; hit rate 1.2% among 140,000; viability, % at 10 µM;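 active = viability at or below a set limit, 4 SD under the median of all tested compounds, cut at about 3.7% in these data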;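 also: PTEN knockout HCT116 line with beta catenin targeted HCT116 as companion control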
Starred values were filed as active, the others as inactive; . = not tested or not shown.

SMILES | HUVEC inhibit | HCT116 bCat-KO | Lung fibro prol | H69AR growth 86K | HCT116 PTEN-null
COc1ccc(-c2nnc3c4ccccc4c(C)nn23)cc1 | 69 | 77 | 79 | 32* | 73
Cc1cccc(-[n+]2c(C)cc(C)c3c(=O)[nH]c(=O)[nH]c32)c1 | . | 89 | . | . | 97
O=C1CCCN1CC(O)CS(=O)(=O)c1ccc(Cl)cc1 (configuration not stated) | . | 103 | . | . | 101
CC1CC(C)CN(S(=O)(=O)c2ccc(C(=O)Nc3nnc(-c4cccs4)o3)cc2)C1 (configuration not stated) | 4.2* | 14 | 72 | 45 | 7
O=C(NCCNC(=O)c1cc(OCC(F)(F)F)ccc1OCC(F)(F)F)Nc1ccc(Cl)cc1 | . | 5.4* | . | . | 10
CCOc1ccc(NS(=O)(=O)c2ccc(OCC)c3ncccc23)cc1 | 66 | 43 | 76 | 16* | 42
Cc1cc(Cl)c(OCCCNCc2ccccc2)c(Br)c1 | . | 1.5* | . | . | 1.2*
Cn1cc([N+](=O)[O-])c(C(=O)N/N=C/c2ccc([N+](=O)[O-])cc2)n1 | . | 89 | . | . | 93
CCC(C)(C)n1nnnc1C(c1ccc(C)cc1)N1CCN(Cc2ccc3c(c2)OCO3)CC1 (configuration not stated) | 88 | 84 | 86 | 94 | 79
CC(C)N=c1scc(-c2ccco2)n1/N=C/c1ccc(O)c(O)c1 | 47 | 77 | 48* | 31* | 72
CCOC(=O)c1sc(Nc2cccc(C)c2C)nc1C | 71 | 88 | 87 | 83 | 87
CCOC(=O)c1cc2sc(C)cc2n1CC(=O)N1CCOCC1 | 108 | 94 | 102 | 102 | 92
Cc1ccc(O)c(-c2cc(-c3cccc(F)c3)n[nH]2)c1 | 28* | 40 | 82 | 0.6* | 47
O=C(NNC(=S)Nc1ccccc1)c1ccco1 | . | 95 | . | . | 98
O=C(C1CC1)N1CCc2cc(Br)cc(S(=O)(=O)N3CCCCCC3)c21 | 98 | 75 | 83 | 37* | 77
CCN(CC)S(=O)(=O)c1cccc(-c2nnc(SCc3nc4ccccc4s3)o2)c1 | 87 | 42 | 81 | 35* | 53
CCCCC(=O)Nc1ccc(NC(=S)NC(=O)c2cccs2)cc1OC | . | 87 | . | . | 88
COc1ccc(C(=NNc2ccccc2C(=O)O)c2ccc(OC)cc2)cc1 | . | 92 | . | . | 79
Cc1ccc(C2CC(c3cccc(Cl)c3)n3nc(N)nc3N2)cc1 (configuration not stated) | 101 | 98 | 92 | 79 | 97
O=C(Nc1cccc(-c2nc3ccccc3[nH]2)c1)c1cccc(NC(=O)c2ccco2)c1 | 1.9* | 10 | 13* | 1.2* | 55
CC1(C)CC2CC(C)(CN2C(=O)c2cc(-c3ccccc3O)on2)C1 (configuration not stated) | 91 | 58 | 85 | 16* | 47
COc1cc(/C=N/N(C)c2ccccc2)cc(Cl)c1O | 36 | 61 | 85 | 16* | 64
COc1ccc2[nH]c(=O)c(CN(Cc3nnnn3Cc3ccco3)C3CCCCC3)cc2c1 | 69 | 76 | 97 | 38* | 67
COc1ccc2nc(N=Nc3c(O)ccc4ccccc34)sc2c1 | . | 5.3* | . | . | 7
COCc1cc(C)nc(Nc2ccccc2C)c1C#N | 91 | 92 | 84 | 98 | 97
SMILES | HUVEC inhibit | HCT116 bCat-KO | Lung fibro prol | H69AR growth 86K | HCT116 PTEN-null
CC1CCN(S(=O)(=O)c2ccc(S(=O)(=O)NCc3ccccc3)cc2)CC1 | 76 | 51 | 90 | 38* | 46
c1ccc2c(c1)[nH]c1c(NCC3CCCO3)ncnc12 (configuration not stated) | 87 | 72 | 93 | 70 | 80
COc1ccccc1NC(=O)Cn1nnc(-c2ccccc2NC(=O)c2cccs2)n1 | 49 | 29 | 87 | 30* | 55
CN1CC=C2C(C#N)=C(N)C(C#N)(C#N)C(c3cccc(Cl)c3Cl)C2C1 (configuration not stated) | 71 | 84 | 78 | 15* | 89
CC(C)C[C@H](NC(=O)OC(C)(C)C)C(=O)N1CCC(C(=O)N[C@@H](Cc2ccccc2)C(=O)O)CC1 | 98 | 96 | 97 | 97 | 96
OCCN1CCN(C2Cc3cc(Cl)ccc3Sc3ccc(Cl)cc32)CC1 (configuration not stated) (tested in a mixture with another compound) | 2.4* | 33 | 92 | 8.9* | 44
Cc1nnc2sc(-c3ccc(NC(=O)CSc4ccc(Cl)cc4)cc3)nn12 | 75 | 96 | 98 | 93 | 101
CCOc1cc(C(=O)N/N=C/C(Br)=C/c2ccccc2)cc(OCC)c1OCC | . | 14 | . | . | 2.3*
Cn1c(=O)cc(OCC(=O)NCCCN2CCN(c3cccc(Cl)c3)CC2)c2ccccc21 | 75 | 13 | 82 | 49 | 16
O=C(Nc1ccc(Oc2ccccc2)cc1)C1CCCN(c2ncccn2)C1 (configuration not stated) | 85 | 99 | 92 | 40* | 92
CC(=O)Oc1cc2c(cc1Cl)C1(CC(c3ccccc3Cl)O2)CC(C)(C)NC(=S)N1 (configuration not stated) | 79 | 2.0* | 92 | 32* | 2.0*
COC(=O)C(C(=O)Nc1ccc(OC)cc1)C1CCCCCC1 (configuration not stated) | 75 | 43 | 83 | 21* | 49
CCSc1nnc(NC(=O)NC(CC)(C(F)(F)F)C(F)(F)F)s1 | 45 | 26 | 63 | 14* | 29
COc1ccc(-n2cnc3cc(NS(=O)(=O)c4ccccc4)ccc32)cc1 | 76 | 80 | 92 | 69 | 71
COc1ccc(OC)c(-c2cc(C3CCN(c4cc(Cl)nc(N)n4)CC3)[nH]n2)c1 | . | 1.7* | . | . | 2.5*
CCSC1=C(C#N)C2(CCCCC2)C(C#N)=C(N)N1 | 90 | 81 | 86 | 79 | 87
COc1ccc(-c2ncncc2-c2csc(C)n2)c(O)c1OC | 102 | 98 | 98 | 92 | 97
Cc1cccn2c(=O)c3cc(C(=O)NC(C)c4ccccc4)c(=N)n(CCCn4ccnc4)c3nc12 (configuration not stated) | 65 | . | 68 | 12* | .
CCn1cc(C(=O)NCc2ccco2)c(=O)c2cc(S(=O)(=O)N3CC(C)CC(C)C3)ccc21 (configuration not stated) | 22* | 48 | 66 | 68 | 70
Cc1ccc(-c2c[n+](CC(=O)Nc3cc(=O)n(C)c(=O)n3C)c3n2CCC3)cc1 | . | 88 | . | . | 81
Cc1cccc(/C(N)=N/OC(=O)CCc2ccccc2)c1 | . | 88 | . | . | 93
